Source: PubChem
The sample as a whole holds a higher share of hits than the screen did.
HCT116 PTEN-null: PTEN-deleted cell growth suppression; AID 827; 140,000 compounds, 1.2% hits; viability, % at 10 µM; HCT116 PTEN-null viability, CellTiter-Glo, 60 h; active compounds read low;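 active = viability at or below a set limit, 4 SD under the median of all tested compounds, cut at about 3.7% in these data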;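 also: PTEN knockout HCT116 line with beta catenin targeted HCT116 as companion control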
H69AR inhibit: growth inhibitors of human H69AR lung tumor cells; H69AR lung tumor viability, ATP luminescence, 72 h; active compounds read low; viability, % at 10 µM; 85,000 compounds, 6% hits; AID 598;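 active = viability at or below 40%; inactive = viability above 40%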;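 also: multidrug resistant small cell line overexpressing MRP-1 efflux transporter; 100% = mean luminescence of untreated control wells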
HUVEC prolif 384: blocks proliferation of human endothelial cells. AID 648. viability, % at 10 µM (by protocol). 86,000 compounds, 1.1% hits. HUVEC proliferation, CellTiter-Glo luminescence, 72 h; active compounds read low;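 active = viability at or below 30%; inactive = viability above 30%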;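 also: 100% = median luminescence of DMSO-only cell control wells on each plate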
bCat KO growth: beta-catenin-lacking colon tumor cell growth suppression. HCT116 beta-catenin knockout viability, CellTiter-Glo, 60 h; active compounds read low. viability, % at 10 µM. 140,000 compounds, 1.5% hits;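 active = viability at or under a set limit, the compound median less 4 SD, cut at about 6% in these data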;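 also: 0% = Hyamine 1622 control at 20 µM and 100% = untreated cell control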
Fibroblast inh: blocks proliferation of human lung fibroblasts | LL 47 human lung fibroblast viability, ATP luminescence; active compounds read low | viability, % at 10 µM | 85,000 compounds, 1.1% hits | AID 719;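 active = viability at or below 50% in the single dose screen; inactive = viability above 50%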;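 also: compound exposure lasted 72 h before the ATP readout; 100% = median luminescence of untreated cell-only wells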
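Material: Human LL 47 lung fibroblast cells | Input: 1,150 cells/well | Buffer or medium: IMEM plus 15% FBS | Compound dosing: 0.1% DMSO in all compound wells | Times: Overnight cell rest, 72 h compound treatment at 37 °C | Signal: CellTiter-Glo luminescence measuring cellular ATP | Measure: % viability versus median cells-only luminescence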
* hit, by the source's call; / = no result shown.

SMILES | HCT116 PTEN-null | H69AR inhibit | HUVEC prolif 384 | bCat KO growth | Fibroblast inh
CCC(CC)COC(=O)C(C#N)c1nc2ccccc2nc1N1CCN(CC)CC1 (stereo not drawn) | 43 | 79 | 3.2* | 41 | 97
CN(C)/C=C/C(=O)c1ccc(N2CCN(c3ncc(C(F)(F)F)cc3Cl)CC2)cc1 | 10 | 0.8* | 2.3* | 2.1* | 52
CCOC(=O)c1ccccc1NC(=O)CN(c1ccccc1)S(=O)(=O)N(C)C | 70 | 38* | 81 | 65 | 98
CCCCCCc1cc2cc(C(=O)Nc3ccc(OC)cc3)c(=O)oc2cc1O | 57 | / | / | 66 | /
COc1ccc(Nc2ncnc3ccccc23)c(OC)c1 | 81 | 59 | 79 | 92 | 92
CCN(CC)C(=O)Cc1cc(C(=O)O)c2ccccc2n1 | 92 | 99 | 93 | 95 | 96
O=C1NC(=O)C2C1C(c1ccccc1)N1C3C(=O)NC(=O)C3C(c3ccccc3)N21 (stereo not drawn) | 96 | 101 | 105 | 91 | 112
Cc1ccc2c(c1)cc(CN(Cc1ccco1)C(=O)COc1ccccc1)c1nnnn12 | 73 | 38* | 84 | 79 | 102
O=C(CCN1C(=O)C2C3C=CC(C3)C2C1=O)Nc1c(F)cc(F)cc1Br (stereo not drawn) | 102 | 96 | 97 | 103 | 104
C=CCc1ccc(OCc2ccc(C(=O)OC)o2)c(OC)c1 | 99 | 101 | 112 | 100 | 110
CCOc1ccc(C(=O)Nc2cccc(C)n2)cc1 | 92 | 88 | 98 | 82 | 93
Cc1cccc(S(=O)(=O)c2c(N)n(/N=C/c3cccnc3)c3nc4ccccc4nc23)c1 | 61 | 33* | 76 | 51 | 63
Cc1ccc2cc(COC(=O)c3ccncc3)c(=O)[nH]c2c1 | 101 | / | 93 | 90 | 98
CCCNC(=O)NCCc1c(C)[nH]c2ccccc12 | 100 | 93 | 101 | 99 | 101
CCN(CC)S(=O)(=O)c1cccc(-c2nnc(SCCCC(=O)c3ccc(F)cc3)o2)c1 | 72 | 37* | 102 | 46 | 93
CC1=C(C(N)=O)C(c2ccccn2)n2nc(SCc3ccccc3Cl)nc2N1 (stereo not drawn) | 90 | 98 | 101 | 86 | 94
COc1ccc(S(=O)(=O)Nc2cc(C(=O)NCCC(C)C)ccc2N2CCOCC2)cc1 | 90 | 77 | 94 | 98 | 96
O=C(O)CN1CCCC1=Nc1ccccc1 | 97 | 93 | 85 | 95 | 93
CCN1c2ccccc2NC2N=C(OC)C(c3ccccc3)C21 (stereo not drawn) | 1.7* | 1.4* | 2.1* | 1.9* | 7.0*
COCCCn1c(=N)c(C(=O)NCc2ccc3c(c2)OCO3)cc2c(=O)n3cccc(C)c3nc21 | / | 70 | 82 | / | 90
CC(=O)OCCNc1cc(Sc2nc3ccccc3[nH]2)c2nonc2c1[N+](=O)[O-] | 1.5* | / | / | 1.6* | /
O=C(N/N=C/C=C\c1ccccc1[N+](=O)[O-])c1cccs1 | 79 | / | / | 76 | /
Cc1cc(C)nc(NS(=O)(=O)c2ccc(NC(=O)c3cccs3)cc2)n1 | 93 | 103 | 97 | 81 | 93
O=C1CC(c2ccco2)CC(O)=C1C=Nc1cc(Cl)ccc1O (stereo not drawn) | 88 | 5.3* | 77 | 81 | 99
CCOc1ccc(N2C(=O)CC(Sc3ncccn3)C2=O)cc1 (stereo not drawn) | 98 | 88 | 86 | 92 | 97
SMILES | HCT116 PTEN-null | H69AR inhibit | HUVEC prolif 384 | bCat KO growth | Fibroblast inh
CN(C(=O)c1ccc(C(=O)N(C)C2CCCCC2)cc1)C1CCCCC1 | / | 90 | 95 | / | 89
COc1ccc(-c2cc(-c3ccc(OC)c(OC)c3)n[nH]2)c(O)c1 | 32 | 54 | 96 | 26 | 86
O=C1CN(c2nc(-c3ccccc3)c3cc(Cl)ccc3n2)c2ccccc2N1 | 49 | / | / | 51 | /
Cc1nn(-c2ccccc2)c2sc(C(=O)N(CC(=O)NC3CCCC3)Cc3ccco3)cc12 | 37 | 26* | 54 | 68 | 53
O=C(c1ccc(F)cc1F)N1CCN(c2ncccn2)CC1 | 102 | 100 | 93 | 110 | 104
Cc1cc(NC(c2cccnc2)c2ccc3cccnc3c2O)no1 (stereo not drawn) | 5 | 31* | 57 | 4.3* | 3.9*
O=C(NC1CCCCC1)C(c1ccccc1)N(Cc1ccc2c(c1)OCO2)C(=O)c1cnsn1 (stereo not drawn) | 69 | 38* | 87 | 88 | 84
O=C(Oc1ccnc2cc(Cl)ccc12)N1CCOCC1 | 86 | 77 | 101 | 88 | 93
Cc1cc(C)c(C(N)=O)c(SCC(=O)c2ccc(Cl)cc2)n1 | 48 | / | / | 26 | /
COc1ccc(Nc2nc(-c3sc(N)nc3C)cs2)cc1 | 93 | 29* | 69 | 96 | 85
CCOC(=O)c1ccc(Oc2cc(C)nc(SC)n2)cc1 | 17 | 22* | 62 | 19 | 80
COc1cc(CNc2ccc3[nH]c(=O)[nH]c3c2)cc(Br)c1OCC(=O)NC(C)(C)C | 88 | 9.9* | 86 | 85 | 82
Cc1noc(C)c1CSc1cc(C)c2ccccc2n1 | 80 | 22* | 97 | 92 | 90
COc1cc2c(cc1NC(=O)COC(=O)[C@@H](NS(=O)(=O)c1ccccc1)C(C)C)oc1ccccc12 | 60 | / | / | 63 | /
Nc1nc(-c2ccccc2)cc(-c2ccccc2O)n1 | 17 | 42 | 17* | 17 | 81
COc1ccc(C)cc1C(=O)CCC(=O)Nc1ccccc1N1CCOCC1 | 1.2* | 81 | 110 | 1.2* | 91
Cc1ccc(-c2nn(-c3ccccc3)cc2C=C2C(=O)CC(C)(C)CC2=O)cc1 | 13 | / | / | 20 | /
O=c1c2ccccc2nc2c3ccccc3c(NCc3ccco3)nn12 | 66 | 74 | 82 | 68 | 94
O=C(O)CCNS(=O)(=O)c1ccccc1 | 104 | 104 | 91 | 102 | 96
Cc1nn(-c2ccccc2)c(C)c1C(=O)OCC(=O)N1c2ccccc2NC(=O)C1(C)C | 57 | 17* | 76 | 64 | 94
CC(C)(C)NC(=O)c1cccc(NC(=O)CSc2ccccc2)c1 | 82 | / | / | 92 | /
Cc1ccc(-c2nn3c(C)nnc3s2)cc1NC(=O)c1ccc(-c2cccc(Cl)c2)o1 | 8 | 4.2* | 36 | 11 | 99
COc1ccc(-c2ccc(-c3noc(-c4ccccc4OC)n3)c(OC)n2)cc1 | 100 | 34* | 72 | 88 | 100
CCn1c2ccccc2c2cc(NC(C)=O)ccc21 | 90 | 100 | 81 | 93 | 106
O=C(CC(SCCO)c1ccc2c(c1)OCO2)c1ccco1 (stereo not drawn) | 95 | 16* | 85 | 107 | 87
COCCOC(=O)c1[nH]c2c(c1C)C(=O)CC(c1ccc(F)cc1)C2 (stereo not drawn) | 27 | 25* | 59 | 28 | 86
C=Cn1ccnc1P(=S)(c1ccc2c(c1)c1ccccc1n2CC)c1nccn1C=C | 12 | 13* | 41 | 25 | 52
